Measurements gathered from unrelated publications.
Protocols differ between the studies behind these lines.
Target: Testis-specific serine/threonine-protein kinase 3 (TSSK3, Homo sapiens, UniProt Q96PN8)
Sequence (Q96PN8 1-268, as in one of the studies): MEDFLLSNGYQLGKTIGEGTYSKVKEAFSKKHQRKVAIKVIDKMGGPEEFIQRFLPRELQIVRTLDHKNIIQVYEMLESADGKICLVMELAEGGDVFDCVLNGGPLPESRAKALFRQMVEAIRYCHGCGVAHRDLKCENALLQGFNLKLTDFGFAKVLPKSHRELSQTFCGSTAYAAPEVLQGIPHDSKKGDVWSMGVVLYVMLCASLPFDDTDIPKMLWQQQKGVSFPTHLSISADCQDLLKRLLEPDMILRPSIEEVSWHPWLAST

Structure (SMILES)	test	conditions	remaining binding [%]
Nc1c(C(=O)NCc2ccc(C(=O)NCCCC3CCCCC3)cc2)cnn1-c1ccccc1	cell-free assay, competition with immobilised ligand	0.1 µM	100
C[C@@H](c1ccc(-n2cnc3c(N)ncnc32)cc1)N1CCc2nn(C)c(Cc3ccccc3)c2C1=O	binding, competition with immobilised ligand	0.1 µM	70
Cc1c(NC(=O)c2cc(C(N)=O)nc3cc(F)ccc23)c(C(F)(F)F)nn1Cc1ccc(C(C)(C)C)cc1	cell-free assay, competition with immobilised ligand	1 µM	100
N[C@H]1CCN(c2nccc(-c3cnn4ncccc34)n2)C1	binding	1 µM	88
FC(F)(F)Oc1cccc(-c2cnc3ccc(-c4ccncc4)nn23)c1	binding, competition with immobilised ligand	5 µM	91
O=C(c1ccc(Nc2ncc(Cl)c(-c3ccc(Cl)s3)n2)cc1)N1CCC(N2CCCC2)CC1	binding, competition with immobilised ligand	1 µM	100
CNC(=O)Nc1ccc2c(c1)[C@@]1(CC2)OC(=O)N(CC(=O)N(Cc2ccc(F)cc2)[C@@H](C)C(F)(F)F)C1=O	cell-free assay, competition with immobilised ligand	1 µM	100
C=CC(=O)N1CCC(C(=O)NCC(=O)N2CCN(c3nc(-c4cnc(N)nc4C(F)F)nc(N4CCOCC4)n3)CC2)CC1	binding, competition with immobilised ligand	1 µM	100
O=C(Nc1cnc(Oc2ccc(F)cc2)nc1)N1CCc2ncccc2[C@@H]1c1ccc(F)cc1	cell-free assay, competition with immobilised ligand	1 µM	86
C[C@H]1CCN(c2nccc(-c3cnn4ncccc34)n2)C1	binding	1 µM	92
O=C(Nc1c[nH]nc1C(=O)NC1CCNCC1)c1cc(F)cc(F)c1	binding, competition with immobilised ligand	1 µM	100
COc1cnc(Nc2cccc(S(N)(=O)=O)c2)nc1N1CCN(c2ccccc2)CC1	binding, competition with immobilised ligand	1 µM	97
CN(c1nccc(-c2cnn3ncccc23)n1)C1CC1	binding	1 µM	99
CN([C@@H]1CCc2c(CC(=O)O)c3cc(S(C)(=O)=O)ccc3n2C1)S(=O)(=O)c1ccc(F)cc1	cell-free assay, competition with immobilised ligand	1 µM	100
F[C@@H]1CCN(c2nccc(-c3cnn4ncccc34)n2)C1	binding	1 µM	100
CCCCN(CCCC)C(=O)CN1C[C@H](c2cc(OC)c3c(c2)OCO3)[C@@H](C(=O)O)[C@@H]1CC(C)(C)CCC	cell-free assay, competition with immobilised ligand	1 µM	100
Nc1ncc2c(n1)-c1c([nH]c3ccc(C#CC4CC4)cc13)CCCC2	binding, competition with immobilised ligand	1 µM	70
c1cnn2ncc(-c3ccnc(N4CCC45COC5)n3)c2c1	binding	1 µM	98
O=C(NCCCN1CCOCC1)c1ccc(Nc2nccc(-c3cc4ccccc4s3)n2)cc1	binding, competition with immobilised ligand	1 µM	79
CN(C)c1nccc(-c2cnc3ncccn23)n1	binding	1 µM	90
O=C(c1ccc(Nc2ncc(Cl)c(-c3cc4ccccc4s3)n2)cc1)N1CCC(N2CCCC2)CC1	binding, competition with immobilised ligand	1 µM	85
